Assays:
[1] = target: T1, 5-hydroxytryptamine receptor 1A (Homo sapiens, UniProt P08908); assay: Inhibition of 5HT1A receptor
T1 sequence (P08908 whole entry): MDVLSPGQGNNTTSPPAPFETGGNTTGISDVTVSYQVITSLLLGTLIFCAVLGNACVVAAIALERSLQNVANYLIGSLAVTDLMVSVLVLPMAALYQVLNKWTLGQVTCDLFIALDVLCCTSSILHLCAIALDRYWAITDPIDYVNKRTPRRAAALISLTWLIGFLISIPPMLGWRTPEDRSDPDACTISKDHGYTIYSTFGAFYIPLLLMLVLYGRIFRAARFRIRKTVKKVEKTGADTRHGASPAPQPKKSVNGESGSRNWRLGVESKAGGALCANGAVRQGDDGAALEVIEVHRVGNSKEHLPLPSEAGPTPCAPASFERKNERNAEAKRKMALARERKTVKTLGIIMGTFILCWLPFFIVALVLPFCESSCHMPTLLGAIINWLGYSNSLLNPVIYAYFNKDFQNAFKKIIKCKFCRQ

[2] = target: D(2) dopamine receptor (Homo sapiens, UniProt P14416); assay: Inhibition of dopamine D2 receptor
Chain of D(2) dopamine receptor (P14416 whole entry): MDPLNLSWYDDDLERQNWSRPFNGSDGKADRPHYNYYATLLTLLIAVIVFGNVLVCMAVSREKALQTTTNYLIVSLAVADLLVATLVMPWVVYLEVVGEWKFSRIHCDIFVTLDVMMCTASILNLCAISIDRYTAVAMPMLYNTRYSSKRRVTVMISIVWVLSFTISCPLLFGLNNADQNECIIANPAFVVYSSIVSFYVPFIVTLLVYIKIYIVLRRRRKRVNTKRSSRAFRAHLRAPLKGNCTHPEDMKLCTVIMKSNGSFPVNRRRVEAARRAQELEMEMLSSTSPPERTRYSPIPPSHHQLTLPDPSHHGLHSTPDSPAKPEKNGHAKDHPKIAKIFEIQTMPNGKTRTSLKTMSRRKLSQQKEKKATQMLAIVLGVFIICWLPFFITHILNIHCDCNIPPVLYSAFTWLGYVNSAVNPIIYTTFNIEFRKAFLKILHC

[3] = target: T2, Cytochrome P450 1A2 (Homo sapiens, UniProt P05177); assay: Inhibition of CYP1A2; type: ADME
T2 sequence (P05177 whole entry): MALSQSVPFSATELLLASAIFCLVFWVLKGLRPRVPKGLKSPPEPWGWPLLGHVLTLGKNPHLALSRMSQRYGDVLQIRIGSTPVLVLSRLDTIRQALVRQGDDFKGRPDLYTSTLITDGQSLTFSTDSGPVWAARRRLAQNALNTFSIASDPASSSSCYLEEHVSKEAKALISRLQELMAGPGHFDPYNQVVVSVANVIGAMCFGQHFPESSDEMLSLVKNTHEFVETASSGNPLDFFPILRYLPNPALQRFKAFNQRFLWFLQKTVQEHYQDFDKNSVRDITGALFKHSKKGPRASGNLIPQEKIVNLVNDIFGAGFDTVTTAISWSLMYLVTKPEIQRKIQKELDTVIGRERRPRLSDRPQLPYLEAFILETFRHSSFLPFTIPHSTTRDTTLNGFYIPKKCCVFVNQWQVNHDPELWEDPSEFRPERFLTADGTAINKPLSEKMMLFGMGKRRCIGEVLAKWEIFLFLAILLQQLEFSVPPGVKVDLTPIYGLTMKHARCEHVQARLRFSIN

[4] = target: Cytochrome P450 2C9 (Homo sapiens, UniProt P11712); assay: Inhibition of CYP2C9; type: ADME
Chain of Cytochrome P450 2C9 (P11712 whole entry): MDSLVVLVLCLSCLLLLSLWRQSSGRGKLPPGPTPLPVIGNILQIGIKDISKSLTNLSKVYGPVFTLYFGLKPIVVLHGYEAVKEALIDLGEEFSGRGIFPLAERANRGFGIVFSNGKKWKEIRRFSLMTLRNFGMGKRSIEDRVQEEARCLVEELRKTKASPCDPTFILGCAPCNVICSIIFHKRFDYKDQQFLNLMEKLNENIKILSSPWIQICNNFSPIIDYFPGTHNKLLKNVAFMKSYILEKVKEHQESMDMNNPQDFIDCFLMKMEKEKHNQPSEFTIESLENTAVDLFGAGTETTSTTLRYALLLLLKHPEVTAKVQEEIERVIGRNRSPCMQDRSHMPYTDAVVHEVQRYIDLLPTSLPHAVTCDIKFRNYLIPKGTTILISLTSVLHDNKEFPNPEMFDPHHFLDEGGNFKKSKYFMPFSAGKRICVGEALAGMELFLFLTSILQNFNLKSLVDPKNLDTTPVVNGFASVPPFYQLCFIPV

[5] = system: Mus musculus; assay: Antidepressant activity in mouse assessed as decrease in duration of immobility at 100 mg/kg, po during final 5 mins of the 6 mins session by forced swimming test; type: functional; set-up: scale not given: the % may be the effect or the level left
Procedure, shortened: (§1)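 Mice swam 10 min in a 25-cm glass cylinder (10 cm diameter) holding 15 cm of water at 23 1 °C. Twenty-four hours later, drug was given po 60 min before retesting. Immobility (floating upright with only small movements keeping head above water) was totalled over the last 5 min of the 6-min test.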

[6] = target: 5-hydroxytryptamine receptor 6 (Homo sapiens, UniProt P50406); assay: Inhibition of 5HT6 receptor
Chain of 5-hydroxytryptamine receptor 6 (P50406 whole entry): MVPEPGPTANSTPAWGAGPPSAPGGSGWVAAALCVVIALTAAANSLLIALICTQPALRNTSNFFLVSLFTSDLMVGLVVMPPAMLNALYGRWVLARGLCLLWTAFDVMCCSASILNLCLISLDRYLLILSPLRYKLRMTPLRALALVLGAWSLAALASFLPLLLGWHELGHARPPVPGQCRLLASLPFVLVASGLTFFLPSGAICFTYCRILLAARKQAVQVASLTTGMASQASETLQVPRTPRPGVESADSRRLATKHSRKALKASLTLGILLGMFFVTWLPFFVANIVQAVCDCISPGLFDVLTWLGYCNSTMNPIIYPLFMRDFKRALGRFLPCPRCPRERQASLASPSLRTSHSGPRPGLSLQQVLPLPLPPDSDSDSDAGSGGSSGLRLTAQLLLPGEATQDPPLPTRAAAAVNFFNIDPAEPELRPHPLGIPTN

[7] = system: Mus musculus; assay: Antidepressant activity in mouse assessed as decrease in duration of immobility at 10 mg/kg, po during final 5 mins of the 6 mins session by forced swimming test; type: functional; set-up: scale not given: the % may be the effect or the level left; procedure, shortened: as §1
[8] = target: 5-hydroxytryptamine receptor 7 (Homo sapiens, UniProt P34969); assay: Inhibition of 5HT7 receptor
Chain of 5-hydroxytryptamine receptor 7 (P34969 whole entry): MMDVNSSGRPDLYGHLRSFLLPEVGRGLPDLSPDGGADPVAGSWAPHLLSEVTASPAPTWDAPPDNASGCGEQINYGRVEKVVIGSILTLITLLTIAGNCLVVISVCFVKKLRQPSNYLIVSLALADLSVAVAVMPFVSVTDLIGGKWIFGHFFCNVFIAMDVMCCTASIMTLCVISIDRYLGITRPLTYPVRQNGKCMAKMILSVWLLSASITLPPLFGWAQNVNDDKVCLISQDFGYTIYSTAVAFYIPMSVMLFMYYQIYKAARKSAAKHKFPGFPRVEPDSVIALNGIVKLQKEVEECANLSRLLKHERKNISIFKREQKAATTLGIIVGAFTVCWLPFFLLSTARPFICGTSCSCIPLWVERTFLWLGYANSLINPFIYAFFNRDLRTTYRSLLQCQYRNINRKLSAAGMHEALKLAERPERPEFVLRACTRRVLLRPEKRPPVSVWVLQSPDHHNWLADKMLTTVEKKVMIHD

[9] = target: T3, D(4) dopamine receptor (Homo sapiens, UniProt P21917); assay: Inhibition of dopamine D4 receptor
T3 sequence (P21917 whole entry): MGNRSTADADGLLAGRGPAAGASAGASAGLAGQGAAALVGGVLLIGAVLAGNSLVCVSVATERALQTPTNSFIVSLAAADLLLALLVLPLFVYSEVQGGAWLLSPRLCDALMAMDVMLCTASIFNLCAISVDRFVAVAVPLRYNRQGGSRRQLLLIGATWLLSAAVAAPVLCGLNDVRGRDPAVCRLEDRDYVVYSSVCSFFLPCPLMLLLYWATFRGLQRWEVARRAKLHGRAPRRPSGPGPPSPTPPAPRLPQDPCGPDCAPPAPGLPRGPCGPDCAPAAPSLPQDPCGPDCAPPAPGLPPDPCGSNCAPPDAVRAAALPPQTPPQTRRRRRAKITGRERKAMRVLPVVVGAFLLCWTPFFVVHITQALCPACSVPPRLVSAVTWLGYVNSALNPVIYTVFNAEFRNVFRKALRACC

[10] = target: Cytochrome P450 3A4 (Homo sapiens, UniProt P08684); assay: Inhibition of CYP3A4; type: ADME
Chain of Cytochrome P450 3A4 (P08684 whole entry): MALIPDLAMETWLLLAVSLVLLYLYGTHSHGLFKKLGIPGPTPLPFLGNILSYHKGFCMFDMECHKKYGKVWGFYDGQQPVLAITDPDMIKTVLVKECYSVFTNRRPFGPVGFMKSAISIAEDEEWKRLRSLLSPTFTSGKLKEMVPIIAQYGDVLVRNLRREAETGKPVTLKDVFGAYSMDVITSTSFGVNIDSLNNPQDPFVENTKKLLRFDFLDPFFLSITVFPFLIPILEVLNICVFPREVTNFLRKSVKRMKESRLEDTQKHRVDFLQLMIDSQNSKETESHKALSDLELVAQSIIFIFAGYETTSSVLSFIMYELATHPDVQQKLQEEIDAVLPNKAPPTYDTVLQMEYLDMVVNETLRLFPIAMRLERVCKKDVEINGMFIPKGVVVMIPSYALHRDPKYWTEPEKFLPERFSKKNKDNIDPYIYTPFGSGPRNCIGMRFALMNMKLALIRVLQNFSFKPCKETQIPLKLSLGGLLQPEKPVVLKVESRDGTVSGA

[11] = target: D(3) dopamine receptor (Homo sapiens, UniProt P35462); assay: Inhibition of dopamine D3 receptor
Chain of D(3) dopamine receptor (P35462 whole entry): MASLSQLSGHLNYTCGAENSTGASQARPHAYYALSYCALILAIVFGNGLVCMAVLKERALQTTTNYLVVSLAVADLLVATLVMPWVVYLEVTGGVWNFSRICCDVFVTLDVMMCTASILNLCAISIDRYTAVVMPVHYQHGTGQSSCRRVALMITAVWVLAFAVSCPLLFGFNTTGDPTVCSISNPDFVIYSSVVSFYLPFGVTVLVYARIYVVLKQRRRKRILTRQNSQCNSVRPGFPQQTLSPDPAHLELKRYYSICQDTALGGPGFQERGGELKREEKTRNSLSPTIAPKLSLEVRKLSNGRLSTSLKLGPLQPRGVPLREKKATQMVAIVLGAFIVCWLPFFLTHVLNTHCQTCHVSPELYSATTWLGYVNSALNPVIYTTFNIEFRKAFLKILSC

[12] = target: Cytochrome P450 2D6 (Homo sapiens, UniProt P10635); assay: Inhibition of CYP2D6; type: ADME
Chain of Cytochrome P450 2D6 (P10635 whole entry): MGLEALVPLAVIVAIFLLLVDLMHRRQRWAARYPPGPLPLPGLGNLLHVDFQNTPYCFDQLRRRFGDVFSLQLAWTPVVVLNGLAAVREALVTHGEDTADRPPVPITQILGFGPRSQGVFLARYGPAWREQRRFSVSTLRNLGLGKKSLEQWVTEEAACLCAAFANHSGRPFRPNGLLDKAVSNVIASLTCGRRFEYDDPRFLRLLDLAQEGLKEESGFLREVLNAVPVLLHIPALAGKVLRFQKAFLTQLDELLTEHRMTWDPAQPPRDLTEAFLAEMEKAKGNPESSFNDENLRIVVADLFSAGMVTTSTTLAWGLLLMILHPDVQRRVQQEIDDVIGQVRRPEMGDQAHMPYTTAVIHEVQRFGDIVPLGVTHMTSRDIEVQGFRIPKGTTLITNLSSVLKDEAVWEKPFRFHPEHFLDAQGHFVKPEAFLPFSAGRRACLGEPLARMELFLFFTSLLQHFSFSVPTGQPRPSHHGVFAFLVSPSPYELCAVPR

IC50 [1]: 54 nM
IC50 [2]: 2540 nM
IC50 [3]: > 20000 nM
IC50 [4]: 9700 nM
IC50 [6]: 713 nM
IC50 [8]: 333 nM
IC50 [9]: 984 nM
IC50 [10]: > 20000 nM
IC50 [11]: 915 nM
IC50 [12]: > 20000 nM
SMILES: Cc1c(C(=O)NCCCN2CCN(c3cccc(Cl)c3Cl)CC2)cc(-c2ccccc2)n1C
Activity [5]: <25%
Activity [7]: 80%
